ChEMBL document CHEMBL1145812, “Synthesis and biological evaluation of 18-methoxycoronaridine congeners. Potential antiaddiction agents” (J Med Chem, 2003)

biological target: T1, Neuronal acetylcholine receptor; alpha3/beta4 (Homo sapiens, UniProt P30926+P32297); test: Recovery from Ach evoked currents at alpha3-beta4 nicotinic acetylcholine receptor at 20 uM; type: functional; conditions: not given
How it was run: (§1)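 HEK293 cells transiently co-transfected with nAChR α3 and β4 cDNAs plus EGFP; EGFP-positive cells recorded 12–36 h later by whole-cell voltage clamp at -70 mV. Pipette: CsCl/CsF/HEPES/EGTA, pH 7.2; bath: NaCl/KCl/HEPES/glucose, pH 7.3. Each compound was co-applied at 20 µM (one at 18 µM) with 1 mM ACh. Reported: percent inhibition, rate of inhibition and percent recovery, as mean ± SEM.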

Point of comparison: COCCC1C2CN3CCc4c([nH]c5ccccc45)[C@](C(=O)OC)(C2)[C@H]13 (stereo partly drawn), Recovery 14%. Against it:
- COCC[C@H]1CC2CN3CCc4c([nH]c5ccccc45)[C@](C(=O)OCCO)(C2)[C@H]13 — higher, 20%
- COCC[C@H]1CC2CN3CCc4c([nH]c5ccccc45)[C@](C(=O)OCCN(C)C)(C2)[C@H]13 — higher, 16%
- COC(=O)[C@@]12CC3C[C@H](CCN(C)C)[C@@H]1N(CCc1c2[nH]c2ccccc12)C3 — higher, 16%
- COCCOC(=O)[C@@]12CC3C[C@H](CCOC)[C@@H]1N(CCc1c2[nH]c2ccccc12)C3 — lower, 8%
- COCC[C@H]1CC2CN3CCc4c([nH]c5ccccc45)[C@](C(=O)O)(C2)[C@H]13 — higher, 27%
- CNCC[C@H]1CC2CN3CCc4c([nH]c5ccccc45)[C@](C(=O)OC)(C2)[C@H]13 — higher, 21%

system: not listed separately; test: Relative inhibition index (RI) was determined as the % recovery / (rate of inhibition) and is expressed relative to Compound 3; type: functional; conditions: not given
How it was run: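 Read from the same α3β4 whole-cell ACh (1 mM) co-application recordings. The index is percent recovery divided by rate of inhibition, normalised to the parent reference ligand. Values below 1.0 mean lower Ki; values above 1.0 mean higher Ki.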

Point of comparison: COCC[C@H]1CC2CN3CCc4c([nH]c5ccccc45)[C@](C(=O)O)(C2)[C@H]13, RI 2.4. Against it:
- COCCC1C2CN3CCc4c([nH]c5ccccc45)[C@](C(=O)OC)(C2)[C@H]13 (stereo partly drawn) — lower, 1.6
- COCC[C@H]1CC2CN3CCc4c([nH]c5ccccc45)[C@](C(=O)OCCO)(C2)[C@H]13 — lower, 1.2
- COCC[C@H]1CC2CN3CCc4c([nH]c5ccccc45)[C@](C(=O)OCCN(C)C)(C2)[C@H]13 — lower, 0.7
- COC(=O)[C@@]12CC3C[C@H](CCN(C)C)[C@@H]1N(CCc1c2[nH]c2ccccc12)C3 — lower, 0.9
- COCCOC(=O)[C@@]12CC3C[C@H](CCOC)[C@@H]1N(CCc1c2[nH]c2ccccc12)C3 — lower, 0.6
- CNCC[C@H]1CC2CN3CCc4c([nH]c5ccccc45)[C@](C(=O)OC)(C2)[C@H]13 — lower, 1.1

biological target: Mu-type opioid receptor (Cavia porcellus) (UniProt P97266); test: Inhibitory activity was determined against Opioid receptor mu 1 from guinea pig brain membranes at 1 uM concentration, using 0.25 nM of [3H]DAMGO radioligand; conditions: Membrane
Sequence (P97266 whole entry): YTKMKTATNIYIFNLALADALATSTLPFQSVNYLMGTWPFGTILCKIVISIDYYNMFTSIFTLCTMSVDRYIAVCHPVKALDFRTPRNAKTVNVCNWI
How it was run: (§2)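 Guinea pig brain membranes (0.5 mg protein/sample) were incubated at 25 °C in 50 mM Tris-HCl, pH 7.5, with receptor-specific radioligand and compound at 1 µM. Nonspecific binding was defined with 10 µM naloxone. Values are the mean ± SE of three separate experiments, each run in triplicate.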

COCC[C@H]1CC2CN3CCc4c([nH]c5ccccc45)[C@](C(=O)O)(C2)[C@H]13 showed an inhibition of 11%.

biological target: T1, Neuronal acetylcholine receptor; alpha3/beta4; test: Inhibition of Ach evoked currents at alpha3-beta4 nicotinic acetylcholine receptor by 20 uM concentration; type: functional; conditions: not given; how it was run: as §1

Point of comparison: COCC[C@H]1CC2CN3CCc4c([nH]c5ccccc45)[C@](C(=O)O)(C2)[C@H]13, inhibition 59%. Against it:
- COCCC1C2CN3CCc4c([nH]c5ccccc45)[C@](C(=O)OC)(C2)[C@H]13 (stereo partly drawn) — higher, 94%
- COCC[C@H]1CC2CN3CCc4c([nH]c5ccccc45)[C@](C(=O)OCCO)(C2)[C@H]13 — higher, 97%
- COCC[C@H]1CC2CN3CCc4c([nH]c5ccccc45)[C@](C(=O)OCCN(C)C)(C2)[C@H]13 — higher, 98%
- COC(=O)[C@@]12CC3C[C@H](CCN(C)C)[C@@H]1N(CCc1c2[nH]c2ccccc12)C3 — higher, 99%
- COCCOC(=O)[C@@]12CC3C[C@H](CCOC)[C@@H]1N(CCc1c2[nH]c2ccccc12)C3 — higher, 99%
- CNCC[C@H]1CC2CN3CCc4c([nH]c5ccccc45)[C@](C(=O)OC)(C2)[C@H]13 — higher, 98%

biological target: Mu-type opioid receptor (Cavia porcellus) (UniProt P97266); test: Inhibition of [3H]DAMGO binding to Opioid receptor mu 1 from guinea pig brain membranes; parameters: concentration or dose not given beside the values; conditions: concentration not given here; how it was run: as §2

Point of comparison: COCC[C@H]1CC2CN3CCc4c([nH]c5ccccc45)[C@](C(=O)OCCN(C)C)(C2)[C@H]13, inhibition 16%. Against it:
- COCCC1C2CN3CCc4c([nH]c5ccccc45)[C@](C(=O)OC)(C2)[C@H]13 (stereo partly drawn) — higher, 18%
- COCC[C@H]1CC2CN3CCc4c([nH]c5ccccc45)[C@](C(=O)OCCO)(C2)[C@H]13 — lower, 8%
- COC(=O)[C@@]12CC3C[C@H](CCN(C)C)[C@@H]1N(CCc1c2[nH]c2ccccc12)C3 — lower, 15%
- COCCOC(=O)[C@@]12CC3C[C@H](CCOC)[C@@H]1N(CCc1c2[nH]c2ccccc12)C3 — lower, 5%
- CNCC[C@H]1CC2CN3CCc4c([nH]c5ccccc45)[C@](C(=O)OC)(C2)[C@H]13 — higher, 24%

biological target: T1, Neuronal acetylcholine receptor; alpha3/beta4; test: Rate of inhibition of Ach evoked currents at alpha3-beta4 nicotinic acetylcholine receptor by 20 uM concentration; type: functional; conditions: not given; how it was run: as §1

Point of comparison: COCC[C@H]1CC2CN3CCc4c([nH]c5ccccc45)[C@](C(=O)OCCO)(C2)[C@H]13, Rate of inhibition 7.6 s⁻¹. Against it:
- COCCC1C2CN3CCc4c([nH]c5ccccc45)[C@](C(=O)OC)(C2)[C@H]13 (stereo partly drawn) — 1.9-fold lower, 4.1 s⁻¹
- COCC[C@H]1CC2CN3CCc4c([nH]c5ccccc45)[C@](C(=O)OCCN(C)C)(C2)[C@H]13 — within 1.5-fold, 10.3 s⁻¹
- COC(=O)[C@@]12CC3C[C@H](CCN(C)C)[C@@H]1N(CCc1c2[nH]c2ccccc12)C3 — within 1.5-fold, 8 s⁻¹
- COCCOC(=O)[C@@]12CC3C[C@H](CCOC)[C@@H]1N(CCc1c2[nH]c2ccccc12)C3 — within 1.5-fold, 6 s⁻¹
- COCC[C@H]1CC2CN3CCc4c([nH]c5ccccc45)[C@](C(=O)O)(C2)[C@H]13 — within 1.5-fold, 5.1 s⁻¹
- CNCC[C@H]1CC2CN3CCc4c([nH]c5ccccc45)[C@](C(=O)OC)(C2)[C@H]13 — within 1.5-fold, 8.5 s⁻¹

biological target: Kappa-type opioid receptor (Cavia porcellus) (UniProt P41144); test: Inhibition of [3H]U-69593 binding to Opioid receptor kappa 1 from guinea pig brain membranes; parameters: concentration or dose not given beside the values; conditions: concentration not given here; how it was run: as §2
Sequence (P41144 whole entry): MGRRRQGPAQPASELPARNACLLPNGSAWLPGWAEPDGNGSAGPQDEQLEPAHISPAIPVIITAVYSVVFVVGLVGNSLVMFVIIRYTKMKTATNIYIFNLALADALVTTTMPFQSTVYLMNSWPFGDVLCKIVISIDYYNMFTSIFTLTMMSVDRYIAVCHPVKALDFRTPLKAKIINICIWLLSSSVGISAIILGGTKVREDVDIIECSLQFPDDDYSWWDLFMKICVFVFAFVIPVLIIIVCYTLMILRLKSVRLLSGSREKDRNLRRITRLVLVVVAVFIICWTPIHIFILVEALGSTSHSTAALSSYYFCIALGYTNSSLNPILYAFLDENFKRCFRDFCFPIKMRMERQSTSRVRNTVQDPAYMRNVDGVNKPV

Point of comparison: COCC[C@H]1CC2CN3CCc4c([nH]c5ccccc45)[C@](C(=O)O)(C2)[C@H]13, inhibition 7%. Against it:
- COCCC1C2CN3CCc4c([nH]c5ccccc45)[C@](C(=O)OC)(C2)[C@H]13 (stereo partly drawn) — higher, 10%
- COCC[C@H]1CC2CN3CCc4c([nH]c5ccccc45)[C@](C(=O)OCCO)(C2)[C@H]13 — higher, 8%
- COCC[C@H]1CC2CN3CCc4c([nH]c5ccccc45)[C@](C(=O)OCCN(C)C)(C2)[C@H]13 — higher, 78%
- COC(=O)[C@@]12CC3C[C@H](CCN(C)C)[C@@H]1N(CCc1c2[nH]c2ccccc12)C3 — higher, 11%
- COCCOC(=O)[C@@]12CC3C[C@H](CCOC)[C@@H]1N(CCc1c2[nH]c2ccccc12)C3 — higher, 24%
- CNCC[C@H]1CC2CN3CCc4c([nH]c5ccccc45)[C@](C(=O)OC)(C2)[C@H]13 — the same, 7%

biological target: Kappa-type opioid receptor (Cavia porcellus, UniProt P41144); test: Binding affinity was determined against Opioid receptor kappa 1 from guinea pig brain membranes; conditions: not given
Sequence (P41144 whole entry): as above

In the case of COCC[C@H]1CC2CN3CCc4c([nH]c5ccccc45)[C@](C(=O)OCCN(C)C)(C2)[C@H]13, the Ki is reported as 0.188 µM.
